ChEMBL document CHEMBL1138360, “Hypoxia-selective 3-alkyl 1,2,4-benzotriazine 1,4-dioxides: the influence of hydrogen bond donors on extravascular transport and antitumor activity” (J Med Chem, 2007)

Columns and labels:
HT-29 [1] = experiment: Cytotoxicity against HT29 cells under hypoxic condition after 4 hrs; format: functional, cell-based; settings: Homo sapiens, HT-29, 4 h
In short: (§1)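 HT29 or SiHa cells exposed to drug for 4 h in 96-well plates under anoxia (H2/Pd anaerobic chamber). IC50 determined.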

HT-29 [2] = experiment: Ratio of IC50 for HT29 cells in aerobic condition to IC50 for HT29 cells in hypoxic condition after 4 hrs; format: functional, Homo sapiens
In short: (§2)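 Aerobic and anoxic (H2/Pd chamber) IC50s measured in the same experiment after 4 h exposure, HT29 or SiHa cells. Ratio computed as aerobic IC50/anoxic IC50.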

SiHa [3] = experiment: Cytotoxicity against SiHa cells under hypoxic condition after 4 hrs; format: functional, cell-based; settings: Homo sapiens; in short: as §1
SiHa [4] = experiment: Ratio of IC50 for SiHa cells in aerobic condition to IC50 for SiHa cells in hypoxic condition after 4 hrs; format: functional, Homo sapiens; in short: as §2
HT-29 [5] = experiment: Drug penetration in anoxic HT29 cells assessed as penetration half distance; format: ADME, cell-based; settings: human
HT-29 [6] = experiment: Cell viability in anoxic HT29 cells assessed as drug level providing 10% surviving fraction by clonogenic assay; format: cell-based; settings: human
[7] = Toxicity in ip dosed CD1 mouse; format: organism-based; settings: in vivo
In short: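 Single i.p. doses given to homozygous nude CD-1 Foxn1nu mice, with the vehicle formulated per compound. Doses escalated in 1.33-fold increments. MTD was defined as the highest dose causing no mortality, no body weight loss >15% and no other severe morbidity in any of six mice.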

[8] = Cmax in CD1 mouse plasma at 133 umol/kg, ip; format: ADME, organism-based; parameters: dose 133 umol/kg, route intraperitoneal
In short: (§3)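 Single i.p. dose to homozygous nude CD-1 Foxn1nu mice, at 75 or 100% of MTD (MTD set by 1.33-fold dose steps; highest dose without death, >15% weight loss or severe morbidity in any of six mice). Total drug measured in plasma by HPLC. AUC, Cmax and terminal t½ derived noncompartmentally. Measured levels taken as free drug.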

[9] = Terminal half life in CD1 mouse plasma at 133 umol/kg, ip; format: ADME, organism-based; in short: as §3
[10] = AUC (0 to infinity) in CD1 mouse plasma at 133 umol/kg, ip; format: ADME, organism-based; parameters: dose 133 umol/kg, route intraperitoneal, time infinity; in short: as §3
HT-29 [11] = experiment: Diffusion coefficient, D in aerobic HT29 multicellular layers; format: ADME, cell-based; settings: human
In short: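 Drug flux measured through HT29 multicellular layers on Teflon support membranes under 95% O2 at 37 °C, 50 µM initial donor concentration. Donor and receiver levels fitted with a diffusion model. Layer thickness estimated from flux of internal standard urea.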

[12] = Cmax in CD1 mouse plasma at 750 umol/kg, ip; format: ADME, organism-based; parameters: dose 750 umol/kg, route intraperitoneal; in short: as §3
[13] = Terminal half life in CD1 mouse plasma at 750 umol/kg, ip; format: ADME, organism-based; in short: as §3
[14] = AUC (0 to infinity) in CD1 mouse plasma at 750 umol/kg, ip; format: ADME, organism-based; parameters: dose 750 umol/kg, time infinity, route intraperitoneal; in short: as §3
HT-29 [15] = experiment: Antitumor activity against HT29 tumor inoculated in CD1 nude mouse at 750 umol/kg, ip administered 5 mins after gamma irradiation by excision assay relative to radiation alone; format: functional, Homo sapiens
In short: (§4)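 HT29 xenografts in nude CD-1 mice received 20 Gy γ radiation, then a single i.p. drug dose 5 min later, at 100% or 75% of MTD. Tumors excised 18 h afterwards, dissociated to single cells and plated for clonogens/g tumor. Hypoxic cell kill = log(clonogens/g, radiation only) − log(clonogens/g, radiation + drug).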

HT-29 [16] = experiment: Antitumor activity against HT29 tumor inoculated in CD1 nude mouse at 1000 umol/kg, ip relative to control
[17] = Cmax in CD1 mouse plasma at 562 umol/kg, ip; format: ADME, organism-based; parameters: dose 562 umol/kg, route intraperitoneal; in short: as §3
[18] = AUC (0 to infinity) in CD1 mouse plasma at 562 umol/kg, ip; format: ADME, organism-based; parameters: dose 562 umol/kg, time infinity, route intraperitoneal; in short: as §3
HT-29 [19] = experiment: Antitumor activity against HT29 tumor inoculated in CD1 nude mouse at 562 umol/kg, ip administered 5 mins after gamma irradiation by excision assay relative to radiation alone; format: functional, Homo sapiens; in short: as §4
[20] = Cmax in CD1 mouse plasma at 421 umol/kg, ip; format: ADME, organism-based; parameters: dose 421 umol/kg, route intraperitoneal; in short: as §3
[21] = Terminal half life in CD1 mouse plasma at 421 umol/kg, ip; format: ADME, organism-based; in short: as §3
[22] = AUC (0 to infinity) in CD1 mouse plasma at 421 umol/kg, ip; format: ADME, organism-based; parameters: dose 421 umol/kg, time infinity, route intraperitoneal; in short: as §3
HT-29 [23] = experiment: Antitumor activity against HT29 tumor inoculated in CD1 nude mouse at 421 umol/kg, ip relative to control; format: functional, Homo sapiens
HT-29 [24] = experiment: Antitumor activity against HT29 tumor inoculated in CD1 nude mouse at 421 umol/kg, ip administered 5 mins after gamma irradiation by excision assay relative to radiation alone; format: functional, Homo sapiens; in short: as §4
[25] = Terminal half life in CD1 mouse plasma at 562 umol/kg, ip; format: ADME, organism-based; in short: as §3
HT-29 [26] = experiment: Antitumor activity against HT29 tumor inoculated in CD1 nude mouse at 562 umol/kg, ip relative to control; format: functional, Homo sapiens
[27] = Cmax in CD1 mouse plasma at 316 umol/kg, ip; format: ADME, organism-based; parameters: dose 316 umol/kg, route intraperitoneal; in short: as §3
[28] = Terminal half life in CD1 mouse plasma at 316 umol/kg, ip; format: ADME, organism-based; in short: as §3
[29] = AUC (0 to infinity) in CD1 mouse plasma at 316 umol/kg, ip; format: ADME, organism-based; parameters: dose 316 umol/kg, time infinity, route intraperitoneal; in short: as §3
HT-29 [30] = experiment: Antitumor activity against HT29 tumor inoculated in CD1 nude mouse at 316 umol/kg, ip administered 5 mins after gamma irradiation by excision assay relative to radiation alone; format: functional, Homo sapiens; in short: as §4

CCc1n[n+]([O-])c2ccc(OCCN3CCCCC3)cc2[n+]1[O-]
IC50 (HT-29 [1]): 1.5 µM | Ratio IC50 (HT-29 [2]): 254 | IC50 (SiHa [3]): 1 µM | Ratio IC50 (SiHa [4]): 302 | Penetration half distance (HT-29 [5]): 34 µm | Activity (HT-29 [6]): 6.8 µM·h | MTD [7]: 178 µmol/kg | Cmax [8]: 9.8 µM | half-life [9]: 25 min | AUC(0-inf) [10]: 7.75 µM·h

CCc1n[n+]([O-])c2ccc(OCCCN3CCOCC3)cc2[n+]1[O-]
IC50 (HT-29 [1]): 6.8 µM | Ratio IC50 (HT-29 [2]): 153 | IC50 (SiHa [3]): 4.3 µM | Ratio IC50 (SiHa [4]): 217 | D (HT-29 [11]): 7.48 10^-7cm2/sec | Activity (HT-29 [5]): 64 µM | Activity (HT-29 [6]): 38.6 µM·h | MTD [7]: 1000 µmol/kg | Cmax [12]: 150 µM | half-life [13]: 34.8 min | AUC(0-inf) [14]: 162 µM·h | Activity (HT-29 [15]): 1.66% | Activity (HT-29 [16]): 0.14%

CCc1n[n+]([O-])c2ccc(OC)cc2[n+]1[O-]
IC50 (HT-29 [1]): 16.8 µM | Ratio IC50 (HT-29 [2]): 73 | IC50 (SiHa [3]): 6.8 µM | Ratio IC50 (SiHa [4]): 175 | Penetration half distance (HT-29 [5]): 34 µm | Activity (HT-29 [6]): 69.9 µM·h | MTD [7]: 750 µmol/kg | Cmax [17]: 71.5 µM | AUC(0-inf) [18]: 138 µM·h | Activity (HT-29 [19]): 0.76%

CCc1n[n+]([O-])c2ccc(OCCN(C)C)cc2[n+]1[O-]
IC50 (HT-29 [1]): 1.3 µM | Ratio IC50 (HT-29 [2]): 307 | IC50 (SiHa [3]): 0.8 µM | Ratio IC50 (SiHa [4]): 374 | Penetration half distance (HT-29 [5]): 34 µm | Activity (HT-29 [6]): 5.1 µM·h | MTD [7]: 562 µmol/kg | Cmax [20]: 55.5 µM | half-life [21]: 32.2 min | AUC(0-inf) [22]: 55.7 µM·h | Activity (HT-29 [23]): 0.23% | Activity (HT-29 [24]): 0.88%

COCCc1n[n+]([O-])c2ccccc2[n+]1[O-]
IC50 (HT-29 [1]): 3.5 µM | Ratio IC50 (HT-29 [2]): 49 | IC50 (SiHa [3]): 1.6 µM | Ratio IC50 (SiHa [4]): 61 | D (HT-29 [11]): 20.89 10^-7cm2/sec | Penetration half distance (HT-29 [5]): 34 µm | Activity (HT-29 [6]): 21.3 µM·h | MTD [7]: 421 µmol/kg | Cmax [20]: 176 µM | half-life [21]: 18 min | AUC(0-inf) [22]: 113 µM·h | Activity (HT-29 [23]): 0.3% | Activity (HT-29 [24]): 0.8%

CCc1n[n+]([O-])c2ccccc2[n+]1[O-]
IC50 (HT-29 [1]): 6.8 µM | Ratio IC50 (HT-29 [2]): 54 | IC50 (SiHa [3]): 5.9 µM | Ratio IC50 (SiHa [4]): 84 | D (HT-29 [11]): 26.12 10^-7cm2/sec | Penetration half distance (HT-29 [5]): 63 µm | Activity (HT-29 [6]): 19.7 µM·h | MTD [7]: 562 µmol/kg | Cmax [17]: 271 µM | half-life [25]: 11.2 min | AUC(0-inf) [18]: 146 µM·h | Activity (HT-29 [26]): 0.11% | Activity (HT-29 [19]): 0.89%

CCc1n[n+]([O-])c2cc(OCCCN3CCOCC3)ccc2[n+]1[O-]
IC50 (HT-29 [1]): 3 µM | Ratio IC50 (HT-29 [2]): 147 | IC50 (SiHa [3]): 1.3 µM | Ratio IC50 (SiHa [4]): 181 | Penetration half distance (HT-29 [5]): 34 µm | Activity (HT-29 [6]): 7.1 µM·h | MTD [7]: 421 µmol/kg | Cmax [27]: 30.1 µM | half-life [28]: 36 min | AUC(0-inf) [29]: 33 µM·h | Activity (HT-29 [30]): 0.98%
